# Columns and labels:
# Assay type in all cases: functional
# [1] = system: UO-31; assay: Cytotoxicity against human UO31 cells assessed as cell growth at 0.01 uM after 48 hrs by sulforhodamine B assay; conditions: UO-31, 48 h, read-out: Activity
# [2] = system: NCI-H322M; assay: Cytotoxicity against human NCI-H322M cells assessed as cell growth at 100 uM after 48 hrs by sulforhodamine B assay; conditions: read-out: Activity
# [3] = system: HL-60(TB); assay: Cytotoxicity against human HL-60(TB) cells assessed as cell growth at 10 uM after 48 hrs by sulforhodamine B assay; conditions: HL-60, 48 h, read-out: Activity
# Method in brief: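 NCI five-dose screen on the HL-60(TB) leukaemia line, grown in RPMI 1640 with 5% FBS and 2 mM L-glutamine and plated for 24 h before dosing. DMSO stocks were diluted in medium. Cells were exposed 48 h at 37 °C, then settled cells were fixed in 16% TCA (final) and stained with SRB, absorbance 515 nm. Percent growth = (Ti−Tz)/(C−Tz)×100, or (Ti−Tz)/Tz×100 when Ti<Tz.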
# [4] = system: EKVX; assay: Cytotoxicity against human EKVX cells assessed as cell growth at 100 uM after 48 hrs by sulforhodamine B assay; conditions: read-out: Activity
# Method in brief: (§1)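 Five-dose NCI panel run at 0.01, 0.1, 1, 10 and 100 µM. Cells were in RPMI 1640 with 5% FBS and 2 mM L-glutamine, seeded at 5000–40,000 cells/well and pre-incubated 24 h. Drug was diluted from a DMSO stock into medium with 50 µg/ml gentamicin. Exposure was 48 h at 37 °C, 5% CO2. Cells were fixed with cold TCA and stained with 0.4% SRB, read at 515 nm. Percent growth came from time-zero, control and test absorbances.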
# [5] = system: OVCAR-5; assay: Cytotoxicity against human OVCAR5 cells assessed as cell growth at 10 uM after 48 hrs by sulforhodamine B assay; conditions: OVCAR-5, 48 h, read-out: Activity
# [6] = system: HT-29; assay: Cytotoxicity against human HT-29 cells assessed as cell growth at 100 uM after 48 hrs by sulforhodamine B assay; conditions: HT-29, 48 h, read-out: Activity; method in brief: as §1
# [7] = system: NCI-H322M; assay: Cytotoxicity against human NCI-H322M cells assessed as cell growth at 10 uM after 48 hrs by sulforhodamine B assay; conditions: read-out: Activity
# [8] = system: PC-3; assay: Cytotoxicity against human PC3 cells assessed as cell growth at 0.1 uM after 48 hrs by sulforhodamine B assay; conditions: PC-3, 48 h, read-out: Activity
# [9] = system: NCI-H460; assay: Cytotoxicity against human NCI-H460 cells assessed as cell growth at 1 uM after 48 hrs by sulforhodamine B assay; conditions: NCI-H460, 48 h, read-out: Activity
# [10] = system: M14; assay: Cytotoxicity against human M14 cells assessed as cell growth at 10 '-5 M after 48 hrs by sulforhodamine B assay; conditions: M14, 48 h, read-out: Activity
# [11] = system: SK-OV-3; assay: Cytotoxicity against human SKOV3 cells assessed as cell growth at 0.1 uM after 48 hrs by sulforhodamine B assay; conditions: SK-OV-3, 48 h, read-out: Activity
# [12] = system: NCI-H460; assay: Cytotoxicity against human NCI-H460 cells assessed as cell growth at 10 uM after 48 hrs by sulforhodamine B assay; conditions: NCI-H460, 48 h, read-out: Activity
# [13] = system: HCT-116; assay: Cytotoxicity against human HCT116 cells assessed as cell growth at 1 uM after 48 hrs by sulforhodamine B assay; conditions: HCT-116, 48 h, read-out: Activity; method in brief: as §1
# [14] = system: TK-10; assay: Cytotoxicity against human TK10 cells assessed as cell growth at 1 uM after 48 hrs by sulforhodamine B assay; conditions: TK-10, 48 h, read-out: Activity
# [15] = system: LOX IMVI; assay: Cytotoxicity against human LOXIMVI cells assessed as cell growth at 1 uM after 48 hrs by sulforhodamine B assay; conditions: read-out: Activity
# [16] = system: PC-3; assay: Growth inhibition of human PC3 cells after 48 hrs by sulforhodamine B assay; conditions: PC-3, 48 h; for CC50: read-out: LC50 (the source's name)
# Method in brief: (§2)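 Adherent NCI-60 lines were grown in RPMI 1640 with 5% FBS and 2 mM L-glutamine, plated at 5000–40,000 cells/well and preincubated 24 h. They were then exposed to five concentrations (0.01–100 µM, from a DMSO stock) for 48 h at 37 °C, 5% CO2. Cells were fixed with cold TCA (10% final, 60 min, 4 °C) and stained with 0.4% SRB. Dye was solubilized in 10 mM Tris base and A515 read. GI50 was derived from time-zero, control and treated absorbances.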
# [17] = system: SK-MEL-28; assay: Cytotoxicity against human SK-MEL-28 cells assessed as cell growth at 10 uM after 48 hrs by sulforhodamine B assay; conditions: SK-MEL-28, 48 h, read-out: Activity
# [18] = system: HCT-116; assay: Growth inhibition of human HCT116 cells after 48 hrs by sulforhodamine B assay; conditions: HCT-116, 48 h; for CC50: read-out: LC50 (the source's name); method in brief: as §2
# [19] = system: CCRF-CEM; assay: Cytotoxicity against human CCRF-CEM cells assessed as cell growth at 100 uM after 48 hrs by sulforhodamine B assay; conditions: read-out: Activity
# Method in brief: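 CCRF-CEM suspension leukemia cells in RPMI 1640 with 5% FBS and 2 mM L-glutamine, plated 24 h before dosing. Five concentrations (0.01–100 µM) were applied from a DMSO stock for 48 h at 37 °C. Settled cells were fixed with 80% TCA (final 16%) and stained with SRB, with read-out at 515 nm. Percent growth was derived from time-zero and control absorbances.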
# [20] = system: A549; assay: Cytotoxicity against human A549 cells assessed as cell growth at 0.01 uM after 48 hrs by sulforhodamine B assay; conditions: A549, 48 h, read-out: Activity
# Method in brief: (§3)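 NCI-60 five-dose screen. Cells were grown in RPMI 1640 with 5% FBS and 2 mM L-glutamine and preincubated 24 h. Compound (DMSO stock) was tested at 0.01, 0.1, 1, 10 and 100 µM for 48 h at 37 °C. Cells were fixed in situ with cold TCA (final 10%) and stained with 0.4% SRB. A515 was read, and percent growth was calculated against time-zero and control plates.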
# [21] = system: A498; assay: Cytotoxicity against human A498 cells assessed as cell growth at 1 uM after 48 hrs by sulforhodamine B assay; conditions: A498, 48 h, read-out: Activity; method in brief: as §3
# [22] = system: NCI/ADR-RES; assay: Cytotoxicity against human NCI/ADR-RES cells assessed as cell growth at 10 '-5 M after 48 hrs by sulforhodamine B assay; conditions: read-out: Activity
# [23] = system: DU-145; assay: Cytotoxicity against human DU145 cells assessed as cell growth at 10 uM after 48 hrs by sulforhodamine B assay; conditions: DU-145, 48 h, read-out: Activity; method in brief: as §1
# [24] = system: SF-268; assay: Cytotoxicity against human SF268 cells assessed as cell growth at 10 '-5 M after 48 hrs by sulforhodamine B assay; conditions: SF-268, 48 h, read-out: Activity
# [25] = system: UACC-62; assay: Cytotoxicity against human UACC62 cells assessed as cell growth at 1 uM after 48 hrs by sulforhodamine B assay; conditions: UACC-62, 48 h, read-out: Activity
Structure (SMILES),growth at 0.01 µM [1] [%],growth at 100 µM [2] [%],growth at 10 µM [3] [%],growth at 100 µM [4] [%],growth at 10 µM [5] [%],growth at 100 µM [6] [%],growth at 10 µM [7] [%],growth at 0.1 µM [8] [%],growth at 1 µM [9] [%],growth at 10 µM [10] [%],growth at 0.1 µM [11] [%],growth at 10 µM [12] [%],growth at 1 µM [13] [%],growth at 1 µM [14] [%],growth at 1 µM [15] [%],TGI [16] [µM],CC50 [16] [µM],growth at 10 µM [17] [%],GI50 [18] [µM],TGI [18] [µM],also measured
Cc1ccc2nc(Nc3c(C)cccc3C)sc2c1,90,69,30,53,65,39,67,94,81,26.2,104,22,66,82,62,> 100,> 100,45,2.3,> 100,CC50 [18]: > 100 µM; growth at 100 µM [19]: 83%; growth at 0.01 µM [20]: 103%; growth at 1 µM [21]: 53%; growth at 10 µM [22]: 4.04%; growth at 10 µM [23]: 75%; growth at 10 µM [24]: 61%; growth at 1 µM [25]: 52%
Clc1cccc(Cl)c1Nc1nc2cccc(Cl)c2s1,88,-95,-47,-73,-93,-56,-83,81,67,-61.3,99,-75,51,59,55,2.3,6.81,-86,1.01,2.19,GI50 [16]: 0.526 µM; CC50 [18]: 4.75 µM; growth at 100 µM [19]: -12%; growth at 0.01 µM [20]: 103%; growth at 1 µM [21]: 26%; growth at 10 µM [22]: -37.3%; growth at 10 µM [23]: -96%; growth at 10 µM [24]: -33.9%; growth at 1 µM [25]: 51%
